Consider 13 compounds from PubChem BioAssay.

For orientation: inhibition means the change of the read-out against control, counted positive when it falls.

Test [1] can be described thus: inhibitors of TNFa-induced NFkB p65 translocation, primary screen, imaging, HUVEC, MLSMR starter and 10KST1 sets (AID 438;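 active = inhibition above 20% together with a positive visual image hit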;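 note: compound added about 3h40 before a 20 min TNFalpha stimulation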;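 for inhibition: signal is the nuclear over cytoplasmic p65 intensity ratio per well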). Conditions: HUVEC TNFa-induced p65 nuclear translocation; cell count: measured here: nuclei count (cytotoxicity indicator), at 2.08 µM; inhibition: at 2 µM, stronger effect = higher value, 0% TNFa-plus-vehicle, 100% no-TNFa wells.
Test [2] in a line: endothelial E-selectin expression blockers – imaging, HUVEC, immunofluorescence, MLSMR starter and 10KST1 sets, primary screen (AID 487;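 active = visually confirmed hit in the image check and inhibition above 20%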;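 for inhibition: signal is fraction of cell area covered by stained E-selectin grains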;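 for nuclei count: 100% = median nuclei count of all wells on the same plate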). Conditions: HUVEC TNFalpha-induced E-selectin immunofluorescence imaging, at 2 µM; inhibition: stronger effect = higher value; nuclei count: measured here: cell number, toxicity.
A short description of test [3]: Primary imaging screen for DUSP6 inhibitors that restore phospho-Erk in transfected HeLa cells, chemical complementation (AID 609;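 active = compounds giving at least 50% inhibition in the cell-based MKP-3 phosphatase rescue imaging test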;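 for inhibition: phospho-Erk level distribution per well compared with pooled transfected vehicle control wells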). Conditions: HeLa MKP-3 transfected, phospho-Erk imaging KS statistic, at 10 µM, cells stimulated with TPA for 15 min.
The target of test [4] is Dual specificity protein phosphatase 6 (Homo sapiens) (UniProt Q16828). The description is as above. Conditions: HeLa MKP-3 transfected, phospho-Erk imaging KS statistic; at 10 µM; stronger effect = higher value; cells stimulated with TPA for 15 min.
Test [5] addresses Voltage-gated potassium channel subunit beta-2 (Rattus norvegicus) (UniProt P62483). In words: inhibitors of rat Kvbeta2 reductase activity – biochemical, NADPH fluorescence, primary screen (AID 622;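 active = fluorescence slope higher than the sample average by over 3 SD, cut at about -0.22 in these data, passing the limit was not always enough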;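 note: slope of raw intensity against log time taken from 70 to 1610 s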). To be noted: recombinant KvBeta, 4-cyanobenzaldehyde reduction, at 10 µM, stronger effect = higher value.
For test [6] the target is unchanged. Nature of the test: enhancers of rat Kvbeta2 NADPH turnover – biochemical, NADPH fluorescence, primary screen (AID 623).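 Note: fluorescence intensity change per second fitted from 20 to 320 s.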 To be noted: Recombinant KvBeta, NADPH fluorescence decrease slope, 10 min; at 10 µM; stronger effect = lower value.
For test [7], the target named is Alpha-2C adrenergic receptor (Homo sapiens) (UniProt P18825). Nature of the test: compounds altering alpha2C-coupled GIRK flux – cell-based, HEK293 alpha2C/GIRK1/2, thallium flux, primary screen (AID 624;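 active = fluorescence slope after compound addition differing from the mean of all screened samples at 99.7% confidence, in either direction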;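 note: slope of fluorescence ratio to pre-addition baseline per second over 15 to 24 s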). To be noted: thallium flux BTC fluorescence, at 10 µM, actives lie on both sides.
The nature of test [8]: inhibitors of larval lipid processing in zebrafish, primary screen, whole organism, PED6 fluorescence, gall bladder and intestine (AID 686;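 active = a full or partial loss of lipid-probe fluorescence in the fish gall bladder, intestine or both, judged by eye; inactive = no fluorescence loss, or compound toxic to the fish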;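 note: larvae 5 to 7 days old with five fish per well; signal comes from phospholipase A2 cleavage of quenched PED6 carried via bile; overnight exposure to compound and PED6 before scoring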). Conditions: Zebrafish larvae PED6 lipid processing, fluorescence scoring; screened at 20 µM (by protocol). In short, it runs like this: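 Also added: quenched phospholipase substrate PED6, 100 nM final, ingested by larvae; System: zebrafish larvae, 5-7 d; Quantity: 5 larvae per well; Compound: 20 µM single dose; Schedule: overnight compound and PED6 incubation; Read-out: visual per-well fluorescence inhibition score; Measured by: By-eye fluorescence microscopy; Medium: E3.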

The nature of test [9]: loss of swimming-algae plug formation – whole organism, Chlamydomonas reinhardtii, WT vs cilia-less mutant, absorbance, 96-well, primary screen (AID 463189;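 active = inhibition at or above 50% relative to wild type and mutant plate controls; inactive = inhibition below 50%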;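 note: 0% = wild type cc124 cells in DMSO and 100% = ciliumless bld1 mutant cells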). Conditions: Chlamydomonas reinhardtii gravitaxis, OD600 absorbance, 2 days; at 10 µM; stronger effect = higher value.
Where [10] appears, read: measured here: cell density z-score.
Where [11] appears, read: measured here: nuclear c-Myc green intensity z-score.
The mark [12] stands for this setting: measured here: nuclear pErk red intensity z-score, stronger effect = higher value.

The source made the active and inactive calls.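 Rule for the calls, unless noted: active = NADPH fluorescence slope more negative than the mean of all samples by about 3 SD, 99.7% confidence; inactive = the rest.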

Alpha-2C adrenergic receptor (Homo sapiens), sequence (P18825 whole entry, looked up): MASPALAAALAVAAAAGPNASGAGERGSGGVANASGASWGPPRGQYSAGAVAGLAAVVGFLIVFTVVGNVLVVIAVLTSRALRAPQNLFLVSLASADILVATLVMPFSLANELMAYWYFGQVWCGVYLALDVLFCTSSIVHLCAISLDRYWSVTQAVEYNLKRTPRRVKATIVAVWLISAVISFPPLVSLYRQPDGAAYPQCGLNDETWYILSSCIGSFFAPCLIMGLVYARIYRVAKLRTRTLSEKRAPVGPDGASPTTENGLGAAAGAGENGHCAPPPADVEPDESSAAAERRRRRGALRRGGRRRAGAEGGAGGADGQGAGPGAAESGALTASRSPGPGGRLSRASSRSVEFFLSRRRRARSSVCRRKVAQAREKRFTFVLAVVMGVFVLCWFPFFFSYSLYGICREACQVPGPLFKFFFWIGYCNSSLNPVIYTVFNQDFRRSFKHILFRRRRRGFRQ
Dual specificity protein phosphatase 6 (Homo sapiens), sequence (Q16828 whole entry, looked up): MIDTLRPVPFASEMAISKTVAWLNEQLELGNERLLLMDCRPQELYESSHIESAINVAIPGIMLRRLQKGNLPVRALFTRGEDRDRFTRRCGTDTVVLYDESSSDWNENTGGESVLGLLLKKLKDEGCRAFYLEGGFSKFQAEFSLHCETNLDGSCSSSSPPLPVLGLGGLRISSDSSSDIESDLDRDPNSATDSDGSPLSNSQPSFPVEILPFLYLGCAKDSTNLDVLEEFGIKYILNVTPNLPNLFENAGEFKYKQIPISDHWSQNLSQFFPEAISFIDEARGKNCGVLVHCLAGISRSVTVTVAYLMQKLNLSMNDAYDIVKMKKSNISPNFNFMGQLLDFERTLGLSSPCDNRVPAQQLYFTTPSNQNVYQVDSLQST
Voltage-gated potassium channel subunit beta-2 (Rattus norvegicus), sequence (P62483 whole entry, looked up): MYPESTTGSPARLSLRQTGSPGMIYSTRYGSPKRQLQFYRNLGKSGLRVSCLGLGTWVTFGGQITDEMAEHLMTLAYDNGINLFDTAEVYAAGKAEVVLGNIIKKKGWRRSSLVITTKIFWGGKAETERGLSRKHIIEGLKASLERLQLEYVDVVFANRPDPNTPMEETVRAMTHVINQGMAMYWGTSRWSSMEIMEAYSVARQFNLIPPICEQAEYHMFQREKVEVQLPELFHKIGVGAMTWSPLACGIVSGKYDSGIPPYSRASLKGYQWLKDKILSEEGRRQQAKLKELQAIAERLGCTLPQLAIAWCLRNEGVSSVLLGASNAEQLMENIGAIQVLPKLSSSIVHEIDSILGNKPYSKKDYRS

For the compound `O=C(O)c1nsc(Cl)c1Cl`, in test [1], the cell count turned out to be 628. Moreover, the inhibition is -18.8% (inactive) in test [1], 39.2% (inactive) in [2], -6.06% (inactive) in [4] and 6.17% (inactive) in [9]. Besides, the nuclei count in [2] amounted to 170%. The z-score was -0.315 in [3] (setting [10]), -1.86 in test [3] (setting [11]) and 0.801 in test [3] (setting [12]). In addition, in test [5], the fluorescence slope was -0.386 (inactive). Further, the NADPH fluorescence slope in test [6] was -3.3e-06 (inactive). Also, in test [7], the slope is 0.00603 (inactive). Besides, in [8], the result was inactive.
Consider `COc1cccc(C2/C(=C(/O)c3ccc(C)cc3)C(=O)C(=O)N2Cc2ccco2)c1` (centres undefined), for which the cell count in test [1] came to 552. The inhibition was -6.3% (inactive) in test [1], -20% (inactive) in test [2], 4.72% (inactive) in test [4] and 15.2% (inactive) in test [9]. Further, the nuclei count in test [2] stood at 123%. The z-score is 0.537 in [3] (setting [10]), 0.655 in [3] (setting [11]) and -1.35 in test [3] (setting [12]). Also, in test [5], the fluorescence slope is -0.512 (inactive). Besides, the NADPH fluorescence slope in test [6] is -5.6e-05 (inactive). The slope in test [7] is 0.00539 (inactive). The compound was classed as inactive in [8].
Take `Cc1c(Cl)c(C(F)(F)F)nn1CC(=O)N1CCSCC1`: in test [1], the cell count is 511. Moreover, the inhibition in test [1] is -3.6% (inactive); in test [2], -110% (inactive); in test [4], -9.7% (inactive); in [9], -2.53% (inactive). This compound also gave a nuclei count in test [2] of 152%. Further, the z-score was -0.563 in test [3] (setting [10]), -0.304 in [3] (setting [11]) and 1.29 in [3] (setting [12]). Also, in [5], the fluorescence slope is -0.555 (inactive). Also, in [6], the NADPH fluorescence slope is -4.7e-05 (inactive). The slope in test [7] is 0.00531 (inactive). Besides, in [8], the compound was called inactive.
As for `CC1(C)Cc2c(sc3nc(SCC#N)n(C4CCCCC4)c(=O)c23)CO1`, in [1], the cell count stood at 633. The inhibition in test [1] is -10.8% (inactive); in test [2], 51% (inactive); in [4], 6.04% (inactive); in test [9], -8.06% (inactive). The same compound returned a nuclei count in [2] of 154%. The z-score in test [3] (setting [10]) was -1.73; in [3] (setting [11]), 0.192; in test [3] (setting [12]), 0.926. Moreover, the fluorescence slope in test [5] is -0.356 (inactive). Besides, the NADPH fluorescence slope in [6] was -4.5e-05 (inactive). In addition, in test [7], the slope was 0.0054 (inactive). Moreover, the call in test [8] was inactive.
With `Cn1c(=O)c2c3c(sc2n2c(SCC(N)=O)nnc12)CC(C(C)(C)C)CC3` (centres undefined), the cell count in [1] turned out to be 508. Further, the inhibition was -9.7% (inactive) in test [1], -30% (inactive) in [2], 3.56% (inactive) in [4] and 92.5% (active) in test [9]. Moreover, the nuclei count in test [2] was 91.7%. In addition, the results for the z-score in test [3] (setting [10]), in test [3] (setting [11]) and in test [3] (setting [12]) were 1.25, -0.417 and 0.675, respectively. For the same compound, the fluorescence slope in test [5] was -0.371 (inactive). Moreover, the NADPH fluorescence slope in test [6] is 6.2e-07 (inactive). Also, the slope in [7] is 0.00521 (inactive). Further, in test [8], the call was inactive.
With `Cc1cc(C)nc(NC2=NCC(=O)N2c2cccc(Cl)c2)n1`, in [1], the cell count stood at 581. In addition, the inhibition in test [1] is -4.9% (inactive); in [2], -200% (inactive); in [4], 15.9% (inactive); in test [9], -3.6% (inactive). In test [2], this compound registered a nuclei count of 141%. The values for the z-score in test [3] (setting [10]), in test [3] (setting [11]) and in test [3] (setting [12]) were 1.05, 1.03 and -2.43, respectively. Moreover, the fluorescence slope in [5] is -0.517 (inactive). The NADPH fluorescence slope in test [6] is -4.2e-05 (inactive). In addition, the slope in [7] was 0.00561 (inactive). Further, the call in test [8] was inactive.
For `COc1ccc(-c2nc3n(c2Br)CCC3)cc1`, the cell count in [1] is 587. The inhibition in test [1] is -14.6% (inactive); in test [2] it was -22.2% (inactive); in [4], 39% (inactive); in test [9], 49.9% (inactive). This compound gave a nuclei count in test [2] of 162%. Also, the z-score in test [3] (setting [10]) is 1.1; in test [3] (setting [11]) it was 0.741; in [3] (setting [12]) it was -1.03. Further, in test [5], the fluorescence slope is -0.503 (inactive). The NADPH fluorescence slope in [6] is -2.6e-05 (inactive). The slope in test [7] is 0.00527 (inactive). Moreover, the call in [8] was inactive.
With `CCN1CCN(c2nc3c(C)cccn3c(=O)c2/C=C(\C#N)S(=O)(=O)c2ccc(C)cc2)CC1`, the cell count in [1] was determined as 519. Further, the inhibition in test [1] was -0.8% (inactive); in test [2], -173% (inactive); in test [4], 1.6e-07% (inactive); in test [9], 14.6% (inactive). In test [2], this compound came in with a nuclei count of 118%. The z-score in test [3] (setting [10]) was 0.354; in [3] (setting [11]) it was -1.44; in test [3] (setting [12]) it was 0.701. Besides, the fluorescence slope in [5] was -0.51 (inactive). In addition, in test [6], the NADPH fluorescence slope is -6.4e-05 (inactive). Moreover, in [7], the slope is 0.00274 (inactive). The call in test [8] was inactive.
Regarding `C=CCn1c(SCC(=O)OC)nc2sc3c(c2c1=O)CCN(C)C3`, in test [1], the cell count worked out at 489. The inhibition is 5.2% (inactive) in test [1], -55.9% (inactive) in test [2], 1.48% (inactive) in test [4] and -3.61% (inactive) in test [9]. In [2], the nuclei count amounted to 177%. For the same compound, the z-score in test [3] (setting [10]) was 0.349; in test [3] (setting [11]), 0.211; in [3] (setting [12]), -0.762. Besides, in test [5], the fluorescence slope is -0.234 (inactive). The NADPH fluorescence slope in [6] is -1.8e-05 (inactive). In test [7], the slope was 0.00333 (inactive). In test [8], the compound was called inactive.
Consider `CCOC(=O)CNS(=O)(=O)c1cc(-c2nn(C)c(=O)c3ccccc23)ccc1C`, for which the cell count in test [1] stood at 560. In addition, the inhibition in test [1] is -1.9% (inactive); in test [2], 45.7% (inactive); in test [4], 8.76% (inactive); in test [9] it was -1.44% (inactive). Also, in [2], the nuclei count amounted to 144%. Further, the z-score is 1.99 in test [3] (setting [10]), -1.09 in test [3] (setting [11]) and -0.809 in test [3] (setting [12]). In addition, the fluorescence slope in test [5] is -0.385 (inactive). Also, the NADPH fluorescence slope in test [6] was -1.9e-05 (inactive). The slope in [7] is 0.00449 (inactive). Besides, in test [8], the call was inactive.
Consider `COc1ccc(OC)c2c(N)c(C#N)c(C(F)(F)C(F)(F)F)nc12`, for which the cell count in test [1] turned out to be 295. Besides, the inhibition in test [1] is -8.5% (inactive); in test [2], 9% (inactive); in [4], 21% (inactive); in test [9] it was -13.9% (inactive). Also, the nuclei count in test [2] came out at 85.5%. Besides, the z-score in test [3] (setting [10]) was 1; in [3] (setting [11]), -1.13; in [3] (setting [12]), -0.419. The fluorescence slope in [5] is -0.402 (inactive). For the same compound, the NADPH fluorescence slope in [6] is -3.3e-05 (inactive). In test [7], the slope was 0.00519 (inactive). In test [8], the result was inactive.
On to `Cc1nc2c(c(=O)n1CC1CCCO1)c1nc3ccccc3nc1n2Cc1ccc2c(c1)OCO2` (centres undefined), for which, in test [1], the cell count turned out to be 281. Moreover, the inhibition is -7.1% (inactive) in test [1], -128% (inactive) in test [2], -0.584% (inactive) in [4] and 9.64% (inactive) in [9]. In addition, the nuclei count in [2] worked out at 80.3%. Also, the z-score in test [3] (setting [10]) was 2.15; in test [3] (setting [11]), -0.362; in [3] (setting [12]), -1.56. For the same compound, in test [5], the fluorescence slope was -0.42 (inactive). Moreover, in [6], the NADPH fluorescence slope is -0.000106 (inactive). Besides, in test [7], the slope is 0.00645 (inactive). Moreover, the outcome in [8] was inactive.
Take `CCN(CC)CCN1C(=O)C(=O)/C(=C(/O)c2ccc(C)cc2)C1c1cccnc1` (centres undefined): the cell count in test [1] came out at 390. Further, the inhibition is -0.5% (inactive) in [1], -20.8% (inactive) in [2], -5.89% (inactive) in test [4] and 8.05% (inactive) in test [9]. Further, in [2], the nuclei count stood at 113%. The z-score in test [3] (setting [10]) was 0.619; in test [3] (setting [11]), -0.778; in [3] (setting [12]), 0.527. Besides, the fluorescence slope in [5] is -0.426 (inactive). The NADPH fluorescence slope in test [6] was -5.7e-05 (inactive). Besides, the slope in [7] is 0.00669 (inactive). The call in test [8] was inactive.
